Assay results: ChEMBL document CHEMBL1132614, “Novel inhibitors of carboxypeptidase G2 (CPG2): potential use in antibody-directed enzyme prodrug therapy” (J Med Chem, 1999)
Values belong to the compound of their own block, whether it stands above or below them.

Assays:
[1] = system: LS174T; assay: The compound was evaluated for the cytotoxicity towards LS174T cells.; assay type: functional, cell-based; conditions: Homo sapiens
How it was run: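 LS174T human colon adenocarcinoma cells (CEA-expressing) exposed to graded inhibitor, 0.01–500 μM in medium, for 1 h at 37 °C. Cells were washed once, grown a further 6 days, and survival was read by SRB assay to give IC50.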

[2] = system: LS174T; assay: Cytotoxicity in conjugate with 2-(4-Methoxy-phenylsulphanylcarbonylamino)-pentanedioic acid at a concentration of 50 micuM against LS174T cells.; assay type: functional, cell-based; conditions: Homo sapiens
[3] = system: LS174T; assay: The compound was evaluated for the cytotoxicity with the compound alone against LS174T cells.; assay type: functional, cell-based; conditions: Homo sapiens
How it was run: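 LS174T cells were exposed to graded compound alone (0.01–500 μM in medium) for 1 h at 37 °C, with no conjugate. Cells were washed once with medium and cultured a further 6 days. Survival was measured by sulforhodamine B (SRB) assay.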

[4] = system: LS174T; assay: Cytotoxicity in conjugate with F(ab')2-A5B7-CPG2 and 2-(4-Methoxy-phenylsulphanylcarbonylamino)-pentanedioic acid at a concentration of 25 uM against LS174T cells.; assay type: functional, cell-based; conditions: Homo sapiens
How it was run: (§1)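 LS174T human colon adenocarcinoma cells (CEA-expressing) were exposed to F(ab')2-A5B7-CPG2 conjugate (3.32 μg/mL, 0.505 U/mL) for 1 h at 37 °C and washed twice to remove unbound conjugate. They were then exposed for 1 h at 37 °C to graded prodrug plus the stated fixed CPG2 inhibitor level (25 or 50 μM). After a wash, cells grew 6 days; survival was measured by SRB assay.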

[5] = system: LS174T; assay: Cytotoxicity in conjugate with F(ab')2-A5B7-CPG2 and 2-(4-Methoxy-phenylsulphanylcarbonylamino)-pentanedioic acid at a concentration of 50 uM against LS174T cells.; assay type: functional, cell-based; conditions: Homo sapiens; how it was run: as §1
[6] = system: LS174T; assay: The compound was evaluated for the cytotoxicity in conjugate with F(ab')2-A5B7-CPG2 against LS174T cells.; assay type: functional, cell-based; conditions: Homo sapiens
How it was run: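 They then received graded prodrug (0.01–500 μM in medium) for 1 h at 37 °C to generate the phenol mustard in situ. After a wash and a further 6 days, survival was measured by SRB assay.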

[7] = The compound was evaluated for the apparent Vmax through Lineweaver-Burke Plot of MTX turnover by CPG2 at a concentration of 0.5 (uM).; assay type: ADME
How it was run: (§2)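 CPG2 (10 μL of 28.66 μg/mL stock) in a 1-mL cuvette; reaction started with 990 μL methotrexate (3.077–70 μM) alone or with inhibitor at fixed 0.5 or 1.0 μM (final). Buffer was 0.1 M Tris-HCl pH 7.3, 0.1 mM ZnCl2, 37 °C. A320 decrease over 0–60 s gave initial velocities; apparent Vmax came from Lineweaver–Burk plots.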

[8] = The compound was evaluated for the apparent Vmax through Lineweaver-Burke Plots of MTX turnover by CPG2 at a concentration of 1 (uM).; assay type: ADME; how it was run: as §2
[9] = The compound was evaluated for the apparent Vmax through Lineweaver-Burke Plots of MTX turnover by CPG2 at a concentration of 0 (uM).; assay type: ADME; how it was run: as §2

Structure (SMILES): COc1cccc(SC(=O)NC(CCC(=O)O)C(=O)O)c1 (stereo not given)
IC50 [1]: > 500 µM

Structure (SMILES): Cc1cccc(SC(=O)NC(CCC(=O)O)C(=O)O)c1 (stereo not given)
IC50 [1]: > 500 µM

Structure (SMILES): O=C(O)CCC(NC(=O)Oc1ccc(N(CCCl)CCCl)cc1)C(=O)O (stereo not given)
IC50 [2]: 24 µM | IC50 [3]: 23.2 µM | IC50 [4]: 3.3 µM | IC50 [5]: 16.2 µM | IC50 [6]: 0.8 µM

Structure (SMILES): Nc1cccc(SC(=O)NC(CCC(=O)O)C(=O)O)c1 (stereo not given)
IC50 [1]: > 500 µM

Structure (SMILES): Cc1ccc(SC(=O)NC(CCC(=O)O)C(=O)O)cc1 (stereo not given)
IC50 [1]: > 500 µM

Structure (SMILES): Nc1ccc(SC(=O)NC(CCC(=O)O)C(=O)O)cc1 (stereo not given)
IC50 [1]: 416 µM

Vmax [7]: 47.7 µM/min | Vmax [8]: 42.3 µM/min | Vmax [9]: 80 µM/min
Structure (SMILES): COc1ccc(SC(=O)N[C@H](CCC(=O)O)C(=O)O)cc1
IC50 [1]: > 500 µM

Structure (SMILES): COc1ccc(SC(=O)N[C@@H](CCC(=O)O)C(=O)O)cc1
IC50 [1]: > 500 µM
